This is an account of results in publication PMC9260854 (Biochemistry, 2022).

Data set [1] concerns Oc1ccc2ccc3cccc4ccc1c2c34. Put plainly: purified protein, by the assay type. To be noted: saturating PAPS (300 μM), (−) quercetin, pH 7.5, 25.0 °C.
The next data set concerns SULT2B1b. To be noted: cited from earlier work.
Data set [2] deals with T1, SULT2B1b S347D (Homo sapiens, UniProt O00204, S347D).
T1 sequence (O00204 1-365 S347D): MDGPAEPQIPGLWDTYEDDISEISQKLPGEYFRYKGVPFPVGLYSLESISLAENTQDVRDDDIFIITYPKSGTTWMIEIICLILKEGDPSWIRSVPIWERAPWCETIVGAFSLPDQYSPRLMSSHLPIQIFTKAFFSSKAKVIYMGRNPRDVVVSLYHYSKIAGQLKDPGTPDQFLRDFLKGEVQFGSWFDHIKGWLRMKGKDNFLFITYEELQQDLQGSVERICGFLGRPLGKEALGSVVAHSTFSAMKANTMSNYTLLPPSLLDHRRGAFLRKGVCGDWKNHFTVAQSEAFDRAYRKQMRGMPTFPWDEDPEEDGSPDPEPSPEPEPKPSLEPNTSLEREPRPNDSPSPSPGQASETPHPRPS
Put plainly: Initial-rate 1-HP sulfonation. To be noted: for Ki: read-out: Ki 7-DH.

The subject of data set [3] is Oc1ccc2ccc3cccc4ccc1c2c34. Put plainly: Initial-rate parameters, spin-labeled mutant 171. To be noted: other: spin label at 171; saturating PAPS (300 μM); 25.0 °C. The data set is classed as biochemical, human.
Data set [4] deals with T1, SULT2B1b S347D. Description: Equilibrium binding via intrinsic fluorescence. The procedure, abridged:
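Intrinsic fluorescence titrations of purified His/GST/MBP-tag-cleaved enzyme, excitation 290 nm, in KPO4 (50 mM), pH 7.5, 25 ± 2 °C. […] Triplicate averaged data were fit to a single-site-per-monomer model.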

For another data set, the target named is T2, SULT2B1b, S347D, W13A (Homo sapiens, UniProt O00204, S347D/W13A).
T2 sequence (O00204 1-365 W13A/S347D): T1 sequence (O00204 1-365 S347D) with W13A
Put plainly: Initial-rate parameters, direct-contact mutant W13A. To be noted: read-out: Km PAPS; W13A; saturating 1-HP (100 μM); (−) quercetin.

In data set [5] the target is T1, SULT2B1b S347D. Description: Stopped-flow ligand-binding studies.
In the next data set the target is T3, SULT2B1b, S347D, Y257A (Homo sapiens, UniProt O00204, S347D/Y257A).
T3 sequence (O00204 1-365 Y257A/S347D): T1 sequence (O00204 1-365 S347D) with Y257A
Description: Initial-rate parameters, direct-contact mutant Y257A. To be noted: read-out: Km PAPS; Y257A; saturating 1-HP (100 μM); (−) quercetin.

For another data set, the target named is T4, SULT2B1b, S347D, W98A (Homo sapiens, UniProt O00204, S347D/W98A).
T4 sequence (O00204 1-365 W98A/S347D): T1 sequence (O00204 1-365 S347D) with W98A
Description: Initial-rate parameters, direct-contact mutant W98A. The following applies: read-out: Km PAPS; W98A; saturating 1-HP (100 μM); (−) quercetin.

Data set [6] deals with Oc1ccc2ccc3cccc4ccc1c2c34. Put plainly: Initial-rate parameters, spin-labeled mutant 247. The class given is biochemical, human. To be noted: other: spin label at 247; saturating PAPS (300 μM); 25.0 °C.
Data set [7] deals with Oc1ccc2ccc3cccc4ccc1c2c34. Description: Initial-rate parameters, spin-labeled mutant 21. The class given is biochemical, human. To be noted: other: spin label at 21; saturating PAPS (300 μM); 25.0 °C.
In data set [8] the test system is Oc1ccc2ccc3cccc4ccc1c2c34. Description: Initial-rate parameters, non DTNB-reactive scaffold. To be noted: other: NR; saturating PAPS (300 μM); 25.0 °C. The data set is classed as biochemical, human.

Where a chain is given by its changes, count along the chain named. Like-named read-outs stand apart in the source and are kept apart here.

Take “SULT2B1b, S347D, W13A (Homo sapiens; S347D/W13A)”: in [1] (other: W13A), the Km is given as 4.2 (0.3) μM.
Take `CC(C)CCC[C@@H](C)[C@H]1CC[C@H]2C3=CC=C4C[C@@H](O)CC[C@]4(C)[C@H]3CC[C@]12C` [7-DH, 7-dehydrocholesterol]: in the data set on SULT2B1b, the SULT2B1b substrate result was “neither of which is a SULT2B1b substrate”. Also, the “α (fraction turnover at saturation), 7-DH” value at SULT2B1b S347D [2] (PAPS 30 μM, 1-HP 100 μM) stood at 0.11 ± 0.02. In addition, the Ki – broadly, the dissociation constant of the complex between target and ligand, obtained from inhibition or displacement – worked out at 110 nM on SULT2B1b S347D [2] and 110 ± 7 nM at SULT2B1b S347D [2] (PAPS 30 μM, 1-HP 100 μM, noncompetitive partial-inhibition model).
For the compound “SULT2B1b S347D spin-labeled at residue 171 (Homo sapiens; C225S/C278S/C81S/S347D/T171C)”, in [3], the Km is on record as 4.1 (0.2) μM; the kcat (in general, the number of substrate molecules converted per active site and unit of time at saturation) was determined as 3 s⁻¹.
With `Nc1ncnc2c1ncn2[C@@H]1O[C@H](COP(=O)(O)OS(=O)(=O)O)[C@@H](OP(=O)(O)O)[C@H]1O` [PAPS, 3′-phosphoadenosine 5′-phosphosulfate], the “increase of PAPS affinity” value at SULT2B1b S347D [4] (at saturating quercetin) worked out at 12 fold. In addition, on SULT2B1b, S347D, W13A, the Km was determined as 0.36 µM. On SULT2B1b S347D [5] ((−) Quc), the koff was 3.0 (0.2) s^−1 and the kon is recorded as 8.0 (0.3)^1 μM^−1s^−1. Moreover, the “rate constant for release of PAPS” value on SULT2B1b S347D [5] (absence of quercetin) came to 3.0 ± 0.2 s⁻¹. On SULT2B1b S347D [5] (at saturating quercetin), the “decrease of koff PAPS” value was determined as 14 fold and the “rate constant for PAPS release” value came out at 0.22 ± 0.2 s⁻¹. The Kd on SULT2B1b S347D [5] (read-out: Kd PAPS (koff/kon), (−) Quc) worked out at 380 nM. Also, the Km on SULT2B1b, S347D, Y257A amounted to 0.37 µM. Further, on SULT2B1b, S347D, W98A, the Km came out at 0.31 µM.
Consider “SULT2B1b, S347D, W98A (Homo sapiens; S347D/W98A)”, for which, in data set [1] (other: W98A), the Km was 3.6 (0.2) μM.
As for `Nc1ncnc2c1ncn2[C@@H]1O[C@H](COP(=O)(O)O)[C@@H](OP(=O)(O)O)[C@H]1O` [PAP, 3′-phosphoadenosine 5′-phosphate], the Kd at SULT2B1b S347D [4] was 380 nM.
With SULT2B1b S347D (Homo sapiens; S347D), in [1] (other: WT), the Km was 3.8 (0.3) μM and the kcat turned out to be 3.4 s⁻¹.
As to “SULT2B1b, S347D, Y257A (Homo sapiens; S347D/Y257A)”, the Km in data set [1] (other: Y257A) is 4.0 (0.3) μM.
Turning to “SULT2B1b S347D spin-labeled at residue 247 (Homo sapiens; C225S/C278S/C81S/S247C/S347D)”, in [6], the Km is given as 3.6 (0.3) μM and the kcat is 3.5 s⁻¹.
As for `CC(C)=CCC[C@@H](C)[C@H]1CC[C@H]2[C@@H]3CC=C4C[C@@H](O)CC[C@]4(C)[C@H]3CC[C@]12C` [24-DH, 24-dehydrocholesterol], the SULT2B1b substrate result in the data set on SULT2B1b was “neither of which is a SULT2B1b substrate”. The “inhibition of SULT2B1b turnover” value on SULT2B1b S347D [2] (concentrations as high as 10 μM) is listed as “does not inhibit”.
Turning to “SULT2B1b S347D spin-labeled at residue 21 (Homo sapiens; C225S/C278S/C81S/S21C/S347D)”, in data set [7], the Km was 4.2 (0.3) μM and the turnover number (kcat) is 3.6 s⁻¹.
“SULT2B1b C81S, C225S, C278S, S347D (Homo sapiens; C225S/C278S/C81S/S347D)”: in data set [8], the Km is listed as 3.5 (0.2) μM and the kcat is 3.3 s⁻¹.
